The text below walks through data of ChEMBL document CHEMBL1140880, “Arylphthalazines as potent, and orally bioavailable inhibitors of VEGFR-2” (Bioorg Med Chem, 2009).

Converted amounts (≈) assume the structure as drawn. Bounds are passed on as bounds.

The inhibition is the percentage by which the read-out fell short of the control. A high value points to strong suppression. The Cmax is the peak of the concentration-time curve. Usually solubility stands for the concentration that dissolves in the medium under given conditions. Lower therefore signals a poorly soluble substance. Usually AUC(0-t) stands for exposure summed from dosing to a finite time, without extrapolation to infinity.

Series [1] addresses T1, Vascular endothelial growth factor receptor 2 (Homo sapiens, UniProt P35968). In words: Inhibition of VEGFR2 by HTRF method. In general terms: Time-resolved FRET reads energy transfer from a long-lived donor to a nearby acceptor.
Target sequence in this assay (P35968 whole entry): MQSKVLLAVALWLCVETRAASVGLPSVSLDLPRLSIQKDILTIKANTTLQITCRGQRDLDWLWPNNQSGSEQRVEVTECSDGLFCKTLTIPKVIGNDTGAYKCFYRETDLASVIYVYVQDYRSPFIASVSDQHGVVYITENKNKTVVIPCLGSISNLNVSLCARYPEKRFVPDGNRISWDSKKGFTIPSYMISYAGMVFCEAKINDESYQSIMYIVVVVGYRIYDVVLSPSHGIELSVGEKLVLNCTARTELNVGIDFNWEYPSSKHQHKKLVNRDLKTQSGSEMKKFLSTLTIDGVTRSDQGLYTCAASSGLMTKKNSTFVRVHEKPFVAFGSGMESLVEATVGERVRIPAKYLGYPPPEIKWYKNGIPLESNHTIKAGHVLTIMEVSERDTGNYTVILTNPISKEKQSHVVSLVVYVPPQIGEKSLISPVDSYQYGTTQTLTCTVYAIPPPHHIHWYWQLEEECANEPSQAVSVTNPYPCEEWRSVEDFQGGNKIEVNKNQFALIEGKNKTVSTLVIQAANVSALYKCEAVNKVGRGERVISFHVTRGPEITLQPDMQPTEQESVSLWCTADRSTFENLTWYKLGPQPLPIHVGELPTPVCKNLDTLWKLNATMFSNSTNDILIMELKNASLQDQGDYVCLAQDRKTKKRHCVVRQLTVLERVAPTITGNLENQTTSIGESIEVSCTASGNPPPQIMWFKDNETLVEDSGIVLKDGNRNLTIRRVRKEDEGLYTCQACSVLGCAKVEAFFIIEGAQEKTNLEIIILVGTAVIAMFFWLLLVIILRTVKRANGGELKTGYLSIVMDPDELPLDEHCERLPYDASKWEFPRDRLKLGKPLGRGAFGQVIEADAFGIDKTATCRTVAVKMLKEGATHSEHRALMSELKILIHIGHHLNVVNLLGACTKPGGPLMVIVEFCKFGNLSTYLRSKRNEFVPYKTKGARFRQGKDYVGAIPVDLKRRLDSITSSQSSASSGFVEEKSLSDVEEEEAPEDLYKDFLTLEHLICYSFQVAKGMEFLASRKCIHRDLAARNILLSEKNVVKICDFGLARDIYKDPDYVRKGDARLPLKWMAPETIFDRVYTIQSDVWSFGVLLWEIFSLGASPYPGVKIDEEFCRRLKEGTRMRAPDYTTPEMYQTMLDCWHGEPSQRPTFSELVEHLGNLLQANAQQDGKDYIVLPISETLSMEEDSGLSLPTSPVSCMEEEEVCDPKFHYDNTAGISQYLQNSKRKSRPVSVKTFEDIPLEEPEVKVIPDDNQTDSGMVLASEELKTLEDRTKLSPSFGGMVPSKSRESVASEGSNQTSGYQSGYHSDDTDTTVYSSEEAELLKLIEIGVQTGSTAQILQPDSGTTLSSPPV
In the next series the test system is HUVEC. In words: Inhibition of VEGF-stimulated HUVEC cell proliferation treated before 2 hrs of VEGF challenge assessed after 3 days by [3H]thymidine incorporation assay. In kind it is functional. As to conditions: Homo sapiens, read-out: ED50 (the source's name); call rule not given here. The essentials: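 HUVEC seeded at 1 × 10^4 cells/well in EGM and allowed to adhere ≥4 h. Cells then quiesced 72 h in medium lacking EGF, VEGF and FGF with 1% FBS. Compound added for 2 h (0.1% DMSO), then stimulation with VEGF-165 (5 ng/well) for 3 days.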
For orientation: Dividing cells build labelled thymidine or BrdU into new DNA.

Series [2] concerns the target Voltage-gated inwardly rectifying potassium channel KCNH2 (Homo sapiens, UniProt Q12809). As to the kind of experiment: Inhibition of human ERG. Particulars: read-out: ED50 (the source's name).
The target of series [3] is T1, Vascular endothelial growth factor receptor 2. Particulars: HEK293.
Target sequence in this assay (P35968 whole entry, looked up): as the sequence (P35968 whole entry) above
A short description of series [4]: Drug level in po dosed CD1 mouse administered as 5% phosal solution after 4 hrs. The class given is ADME, organism-based. As to conditions: in vivo, read-out: Drug uptake. The method in brief: (§1)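 Preliminary exposure study in female CD-1 mice dosed by oral route; vehicles included 5% phosal solution. Plasma analysed for compound at 1-h and 4-h timepoints.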
Series [5] in a line: Inhibition of adenosine receptor at 10 uM.
Series [6] concerns the target Histamine H2 receptor (Homo sapiens) (UniProt P25021). In words: Inhibition of histamine H2 receptor at 10 uM.
Series [7] in a line: Cmax in CD1 mouse at 30 mg/kg administered as 5% phosal solution after 24 hrs. The class given is ADME, organism-based. More on the design: dose 30 mg/kg. Particulars: in vivo. The method in brief:
(§2)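 Female CD-1 mice (n = 3) given 30 mg/kg orally in 5% phosal solution (dihydrochloride salt; target ca. 3 mg/mL, dosed at 10 mL/kg).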

The target in another series is Cytochrome P450 3A4 (Homo sapiens, UniProt P08684). As to the kind of experiment: Inhibition of CYP3A4. In kind it is ADME.
Series [8] concerns the target Vascular endothelial growth factor receptor 3 (Homo sapiens) (UniProt P35916). In words: Inhibition of VEGFR3 at 10 uM.
Series [9] in a line: Drug level in po dosed CD1 mouse administered as 5% phosal solution after 1 hr. In kind it is ADME, organism-based. As to conditions: in vivo, read-out: Drug uptake. The method in brief:
as §1

Series [10] concerns the target Sodium-dependent dopamine transporter (Homo sapiens) (UniProt Q01959). As to the kind of experiment: Inhibition of dopamine transporter at 10 uM.
Series [11] addresses Fibroblast growth factor receptor 1 (Homo sapiens) (UniProt P11362). In words: Inhibition of FGFR1 at 10 uM.
Series [12] can be described thus: Solubility in deionized water. In kind it is physicochemical.
The nature of series [13]: AUC (0 to 24 hrs) in CD1 mouse at 30 mg/kg administered as 5% phosal solution. The class given is ADME, organism-based. More on the design: time < 24 hr, dose 30 mg/kg. As to conditions: plasma. The essentials:
as §2

Chain of Vascular endothelial growth factor receptor 3 (Homo sapiens) (P35916 whole entry): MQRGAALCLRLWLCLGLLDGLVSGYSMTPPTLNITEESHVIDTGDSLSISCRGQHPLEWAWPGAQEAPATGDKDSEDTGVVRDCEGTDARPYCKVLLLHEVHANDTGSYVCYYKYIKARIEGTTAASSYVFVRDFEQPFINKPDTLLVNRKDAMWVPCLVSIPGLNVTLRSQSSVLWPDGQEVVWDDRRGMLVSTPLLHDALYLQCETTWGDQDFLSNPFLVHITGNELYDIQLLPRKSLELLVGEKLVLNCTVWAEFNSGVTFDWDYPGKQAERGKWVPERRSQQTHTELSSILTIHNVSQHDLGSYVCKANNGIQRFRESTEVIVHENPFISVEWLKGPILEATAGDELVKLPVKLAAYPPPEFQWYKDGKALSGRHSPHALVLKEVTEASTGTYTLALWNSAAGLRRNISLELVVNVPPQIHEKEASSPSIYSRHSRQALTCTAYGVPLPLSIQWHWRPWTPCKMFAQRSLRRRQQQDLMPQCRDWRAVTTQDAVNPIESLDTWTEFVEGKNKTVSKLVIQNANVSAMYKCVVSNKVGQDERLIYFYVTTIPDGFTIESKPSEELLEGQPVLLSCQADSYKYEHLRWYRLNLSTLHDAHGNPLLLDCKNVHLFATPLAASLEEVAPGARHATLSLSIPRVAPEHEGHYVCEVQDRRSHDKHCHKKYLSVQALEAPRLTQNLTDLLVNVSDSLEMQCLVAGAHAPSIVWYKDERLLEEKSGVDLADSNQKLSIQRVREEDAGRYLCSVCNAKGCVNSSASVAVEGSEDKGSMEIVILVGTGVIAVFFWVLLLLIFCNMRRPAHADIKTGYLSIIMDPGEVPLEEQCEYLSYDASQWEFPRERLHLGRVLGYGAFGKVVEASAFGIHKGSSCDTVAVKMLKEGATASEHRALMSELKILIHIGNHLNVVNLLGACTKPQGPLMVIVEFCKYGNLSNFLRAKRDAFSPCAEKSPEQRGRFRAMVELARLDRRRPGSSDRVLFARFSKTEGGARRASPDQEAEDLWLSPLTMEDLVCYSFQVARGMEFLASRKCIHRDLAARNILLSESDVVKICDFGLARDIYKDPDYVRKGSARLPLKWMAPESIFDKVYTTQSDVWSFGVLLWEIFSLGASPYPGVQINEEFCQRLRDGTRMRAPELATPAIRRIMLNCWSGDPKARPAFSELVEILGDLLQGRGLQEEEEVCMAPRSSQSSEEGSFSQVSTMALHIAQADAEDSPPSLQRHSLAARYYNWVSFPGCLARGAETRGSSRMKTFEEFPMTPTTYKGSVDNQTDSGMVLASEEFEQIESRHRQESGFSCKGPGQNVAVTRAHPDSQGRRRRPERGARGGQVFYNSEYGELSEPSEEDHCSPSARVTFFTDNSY
Chain of Voltage-gated inwardly rectifying potassium channel KCNH2 (Q12809 whole entry): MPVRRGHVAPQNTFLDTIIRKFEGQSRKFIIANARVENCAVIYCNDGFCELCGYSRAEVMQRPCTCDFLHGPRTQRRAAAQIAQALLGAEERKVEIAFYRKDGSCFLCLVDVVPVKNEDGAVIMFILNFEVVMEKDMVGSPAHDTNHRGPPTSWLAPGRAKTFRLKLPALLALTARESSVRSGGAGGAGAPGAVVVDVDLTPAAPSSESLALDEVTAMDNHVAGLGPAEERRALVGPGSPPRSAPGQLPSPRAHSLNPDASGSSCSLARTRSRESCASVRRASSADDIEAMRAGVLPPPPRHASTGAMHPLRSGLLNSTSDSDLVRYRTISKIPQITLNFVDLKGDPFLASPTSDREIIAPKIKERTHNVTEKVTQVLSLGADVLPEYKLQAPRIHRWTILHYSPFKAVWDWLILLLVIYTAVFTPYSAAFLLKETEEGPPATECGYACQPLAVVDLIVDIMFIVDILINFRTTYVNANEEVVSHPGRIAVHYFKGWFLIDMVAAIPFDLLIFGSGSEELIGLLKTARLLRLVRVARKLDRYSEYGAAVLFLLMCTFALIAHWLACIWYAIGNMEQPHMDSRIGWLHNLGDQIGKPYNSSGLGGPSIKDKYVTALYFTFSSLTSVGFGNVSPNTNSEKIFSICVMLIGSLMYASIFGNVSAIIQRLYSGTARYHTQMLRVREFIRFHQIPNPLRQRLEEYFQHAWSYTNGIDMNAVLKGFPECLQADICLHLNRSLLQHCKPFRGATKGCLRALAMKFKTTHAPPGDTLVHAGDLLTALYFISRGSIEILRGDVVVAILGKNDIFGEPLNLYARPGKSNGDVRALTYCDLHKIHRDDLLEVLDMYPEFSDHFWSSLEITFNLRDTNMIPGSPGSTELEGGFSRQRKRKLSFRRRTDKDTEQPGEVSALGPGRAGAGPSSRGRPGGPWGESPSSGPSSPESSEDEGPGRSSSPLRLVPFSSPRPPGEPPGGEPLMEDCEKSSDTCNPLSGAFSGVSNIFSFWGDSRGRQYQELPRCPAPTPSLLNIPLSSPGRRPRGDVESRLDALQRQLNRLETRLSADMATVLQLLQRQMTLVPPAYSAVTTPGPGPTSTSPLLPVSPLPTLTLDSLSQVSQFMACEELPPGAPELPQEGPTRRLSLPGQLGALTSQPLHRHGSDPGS
Chain of Sodium-dependent dopamine transporter (Homo sapiens) (Q01959 whole entry): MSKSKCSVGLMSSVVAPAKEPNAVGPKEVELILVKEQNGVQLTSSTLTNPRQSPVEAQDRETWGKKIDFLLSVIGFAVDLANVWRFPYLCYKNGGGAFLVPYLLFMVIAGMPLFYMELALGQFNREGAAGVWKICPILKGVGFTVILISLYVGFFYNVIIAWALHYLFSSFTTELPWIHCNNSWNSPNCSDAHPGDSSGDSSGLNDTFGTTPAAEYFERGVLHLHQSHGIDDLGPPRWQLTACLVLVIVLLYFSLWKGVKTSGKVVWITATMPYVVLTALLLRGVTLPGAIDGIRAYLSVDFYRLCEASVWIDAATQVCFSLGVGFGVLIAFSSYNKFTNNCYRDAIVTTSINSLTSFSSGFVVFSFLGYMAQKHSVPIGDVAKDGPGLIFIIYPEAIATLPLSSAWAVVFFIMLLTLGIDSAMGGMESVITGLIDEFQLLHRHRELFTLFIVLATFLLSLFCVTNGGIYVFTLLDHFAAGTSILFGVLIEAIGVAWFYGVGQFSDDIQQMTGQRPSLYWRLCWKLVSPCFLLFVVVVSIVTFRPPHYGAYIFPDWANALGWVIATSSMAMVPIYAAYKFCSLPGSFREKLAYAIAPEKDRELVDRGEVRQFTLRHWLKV
Chain of Cytochrome P450 3A4 (P08684 whole entry): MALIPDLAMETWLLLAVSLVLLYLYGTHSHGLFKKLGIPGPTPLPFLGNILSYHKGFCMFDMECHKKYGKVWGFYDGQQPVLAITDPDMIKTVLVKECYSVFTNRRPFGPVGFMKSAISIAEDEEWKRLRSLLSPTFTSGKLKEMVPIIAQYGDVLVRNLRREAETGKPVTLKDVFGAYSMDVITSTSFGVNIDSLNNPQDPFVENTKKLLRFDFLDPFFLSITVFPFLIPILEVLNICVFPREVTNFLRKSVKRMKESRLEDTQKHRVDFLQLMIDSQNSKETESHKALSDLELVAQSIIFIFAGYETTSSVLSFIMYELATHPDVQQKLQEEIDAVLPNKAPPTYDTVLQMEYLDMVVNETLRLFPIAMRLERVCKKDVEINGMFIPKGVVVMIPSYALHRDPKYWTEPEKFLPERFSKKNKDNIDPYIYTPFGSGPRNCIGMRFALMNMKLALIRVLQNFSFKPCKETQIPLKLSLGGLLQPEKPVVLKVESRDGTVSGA

In series [1], `NC(=O)c1ccc(-c2nnc(Nc3ccc(Oc4ccccc4)cc3)c3ccccc23)cc1` had an IC50 of over 10 µM.
As to `CC(C)(C)c1ccc(Nc2nnc(-c3ccc(C(N)=O)cc3)c3ccccc23)cc1`, the EC50 in the series on HUVEC stood at 0.25 µM.
Turning to `Clc1ccc(Nc2nnc(-c3cccc4cnccc34)c3ccccc23)cc1`, the IC50 in series [2] stood at 3 µM. Further, in series [3], the ED50 is 0.01 µM. In addition, the concentration at 4 h in [4] was determined as 18.8 µM. Further, the EC50 with HUVEC was found to be 0.21 µM. The inhibition in series [5] was determined as 65%; in [6], 54%; in series [8] it was 33%; in series [10], 77%; in series [11] it was 38%. In addition, the Cmax in series [7] worked out at 25.9 µM. Besides, the Activity result on Cytochrome P450 3A4 was “Not Active”. In series [9], the concentration at 1 h was found to be 22.7 µM. This molecule also showed a solubility in [12] of 1 mg/mL (≈ 2610 µM). This molecule also returned an AUC(0-t) at 24 h in [13] of 891 µM·h.
Molecule `CNS(=O)(=O)c1ccc(Nc2nnc(-c3ccc(C(N)=O)cc3)c3ccccc23)cc1` yielded an IC50 in [1] of over 10 µM.
For the molecule `COc1cc2c(Oc3ccc4[nH]c(C)cc4c3F)ncnc2cc1OCCCN1CCCC1` [CEDIRANIB], the EC50 in the series on HUVEC stood at 0.012 µM.
On to `COc1cc2/c(=N/c3ccc(Br)cc3F)nc[nH]c2cc1OCC1CCN(C)CC1` [VANDETANIB], for which the EC50 in the series with HUVEC is 0.28 µM.
For the molecule `COc1ccc(Nc2nnc(-c3ccc(C(N)=O)cc3)c3ccccc23)cc1`, the ED50 in series [3] is over 10 µM.
